A selection: hits, their analogues and other compounds. The true share with any hit is near 1.6%.
PABP FP inh = blocks human PABP binding to poly(A) RNA | hit rate 1% among 290,000 | P11940 | calls only at 35 µM | AID 2014 | fluorescence polarization;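 also: calls also rest on retests at 20 µM and on dose response follow-up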
Target sequence (P11940 whole entry, looked up): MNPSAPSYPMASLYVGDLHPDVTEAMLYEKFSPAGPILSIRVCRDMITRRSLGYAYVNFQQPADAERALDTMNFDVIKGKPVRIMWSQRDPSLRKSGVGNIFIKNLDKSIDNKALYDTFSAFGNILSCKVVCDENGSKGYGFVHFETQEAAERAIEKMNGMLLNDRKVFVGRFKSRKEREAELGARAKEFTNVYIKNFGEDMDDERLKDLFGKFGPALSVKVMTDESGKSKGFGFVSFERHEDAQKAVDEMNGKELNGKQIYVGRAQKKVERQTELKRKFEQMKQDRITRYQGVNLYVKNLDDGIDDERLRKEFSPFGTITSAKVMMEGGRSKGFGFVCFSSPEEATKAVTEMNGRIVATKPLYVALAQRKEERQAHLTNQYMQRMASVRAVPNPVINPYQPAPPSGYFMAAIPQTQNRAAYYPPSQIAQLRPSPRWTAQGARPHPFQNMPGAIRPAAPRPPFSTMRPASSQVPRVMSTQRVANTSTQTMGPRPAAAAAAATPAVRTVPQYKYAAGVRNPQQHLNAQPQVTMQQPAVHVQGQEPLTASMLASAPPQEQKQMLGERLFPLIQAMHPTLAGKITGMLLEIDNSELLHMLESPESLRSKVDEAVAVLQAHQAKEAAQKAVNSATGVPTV
eIF4H FP inh = inhibitors of RNA binding by human eIF4H; Q15056; eIF4H fluorescence polarization binding assay; inhibition, % at 35 µM; hit rate 0.94% among 290,000;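 also: calls also rest on retests at 20 µM and on dose response follow-up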
RBBP9 inhibitor = inhibitors of human serine hydrolase RBBP9 | O75884 | recombinant RBBP9, FP-Rh probe fluorescence polarization | inhibition, % at 7.94 µM | hit rate 0.2% among 220,000 | AID 1515;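 active = inhibition above the campaign mean of all tested compounds plus 3 SD, cut at about 14% in these data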
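System: RBBP9 protein | Quantity: 2.5 µM RBBP9 dispensing solution, before mixing | Reagent: FP-Rh probe, 375 nM dispensing solution | Timing: Enzyme-compound preincubation 30 min, then probe labeling 45 min, 25 °C | Measured by: Fluorescence polarization | Read-out: % inhibition | Replication: One well per compound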
MLLE-PAM2 inh = inhibitors of microRNA-mediated deadenylation, human PABP1 MLLE binding; P11940; GST-MLLE / FITC-PAM2 fluorescence polarization; inhibition, % at 20 µM; hit rate 0.36% among 360,000; AID 588489; in the data active = inhibition above about 35%, passing the limit was not always enough
TCR CD3 inh = human TCR-CD3 binding inhibition; TAMRA-labeled TCR probe fluorescence, biochemical; inhibition, % at 9.4 µM; hit rate 0.37% among 360,000; in the data active = inhibition above about 19%;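 also: recombinant mutant TCR 2C K166C tagged with TAMRA read by polarization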
Hits are given with their value; – = inactive; ? = inconclusive; · = no result given; + = active, no number. Unless noted, no rule for the calls is given here.

SMILES	PABP FP inh	eIF4H FP inh	RBBP9 inhibitor	MLLE-PAM2 inh	TCR CD3 inh
COC(=O)C1=C(C)N(Cc2ccccc2C(F)(F)F)C(=NCc2ccc(C(F)(F)F)cc2)NC1c1ccc(Cl)cc1 (stereo not given)	·	·	·	·	–
CCOC(=O)N1CCN(C(=O)C[C@H]2C[C@@]3(C(=O)OC)C(=C[C@H](C(C)(C)C)O[C@@H]3C)N(Cc3ccc4c(c3)OCO4)C2=O)CC1	·	·	·	·	–
CC(C)(C)c1ccc(C(=O)Nc2ccc(S(N)(=O)=O)cc2)cc1	+	62	–	–	–
Nc1c(C(=O)N/N=C/c2cccnc2)oc2nc(-c3ccco3)cc(-c3ccco3)c12	?	?	–	–	–
C[C@@H]1CN([C@@H](C)CO)C(=O)CCCn2cc(nn2)CO[C@H]1CN(C)C(=O)C1CC1	·	·	·	·	–
O=C(N/N=C/c1ccc(OC(=O)c2ccc(Br)cc2)cc1)c1ccncc1	–	79	·	–	–
COc1cc(N2C[C@@]3(O)CC[C@@H](O)[C@@H](OC)[C@@H]3[C@@](C)(O)[C@@H]2CC=C(C)C)cc(OC)c1OC	·	·	·	·	–
CC1=C(C#N)C(=O)OC(C)(C)C1	+	122	–	–	–
CCOc1ccc(NC(=S)Nc2cccc3cnccc23)cc1	–	–	–	–	–
COc1cccc(CN2CCC(C(=O)N3CCN(c4ccccc4F)CC3)CC2)c1	–	61	–	–	–
Nc1nc2c(ncn2[C@@H]2O[C@H](C(=O)NC3CCCCC3)[C@@H](O)[C@H]2O)c(=O)[nH]1	·	·	·	·	–
Cc1c(C(=O)O)sc(S(=O)(=O)N2CCN(C(=O)Cc3ccc(F)cc3)CC2)c1C(=O)O	·	·	·	–	–
CC(=O)c1c(Cl)nc2cccc3c2c1-c1ccccc1C3=O	–	–	·	50.0	–
O=C(O)C1Nc2ccc(Br)cc2C2C=CCC12 (stereo not given)	+	105.0	·	–	·
O=C(CCc1c[nH]c2ccccc12)Nc1ccc(Nc2ccccc2)cc1	·	·	·	·	–
O=C(O)c1cccc(COc2ccc3c(c2)CCC3)c1	–	–	–	–	–
COC(=O)[C@@H](N[C@H](/C=C/c1ccccc1)[C@@H](O)Cc1ccccc1)C(C)C	·	·	·	·	–
CCNC(=O)N(C)[C@H]1C[C@H]2c3[nH]c4c(-c5ccc6c(c5)OCO6)cccc4c3CCN2C(=O)[C@H]1[C@H](C)O	·	·	·	·	–
CC(=O)[C@@H]1[C@@H](C(=O)c2ccc(F)cc2)[C@]2(C(=O)Nc3ccccc32)[C@H]2C=Cc3cc(F)ccc3N12	–	–	–	–	–
O=C1c2cccc3cccc(c23)C(=O)N1/N=C/c1ccc(O)cc1O	–	–	–	–	–
CSCC(C)N1CCC(Oc2cccc(C(=O)NCc3ccccn3)c2)CC1 (stereo not given)	–	–	·	43	–
COc1ccc(Cc2c(C3CCCCC3)nc3ccc(C)cn23)c(C)c1	·	·	·	·	–
COc1ccc(C(N)CCc2ccc(C)o2)cc1 (stereo not given)	+	–	–	–	–
Cc1ccccc1-c1nc(S(=O)(=O)c2ccccc2)c(N2CCCC2)o1	·	·	·	41.6	–
CCC(C)[C@H](NC(=O)C1CC(=O)N(c2ccc3c(c2)OCCO3)C1)C(=O)NC1CCCC1 (stereo not given in full)	–	–	·	–	–
SMILES	PABP FP inh	eIF4H FP inh	RBBP9 inhibitor	MLLE-PAM2 inh	TCR CD3 inh
CCCCCCCCN1C(=O)[C@@H](CC(=O)NCCCOCCCC)C[C@@]2(C(=O)OC)C1=C[C@H](C(C)(C)C)O[C@@H]2C	·	·	·	·	–
COc1ccccc1/C=N/NC(=O)c1c(-c2ccccc2)noc1C	–	–	·	–	–
Cc1ccc2nc(CN(C)C(=O)[C@@H](Cc3ccccc3)NC(=O)[C@H]3O[C@@H](n4cnc(C(N)=O)n4)[C@H](O)[C@@H]3O)[nH]c2c1	·	·	·	·	–
CCCCCCCCN1C(=O)[C@@H](CC(=O)N2CCC(c3ccccc3)CC2)C[C@@]2(C(=O)OC)C1=C[C@H](C1CCCC1)O[C@@H]2C	·	·	·	·	–
Cc1c(NC(=S)NC(=O)c2cc3ccccc3o2)cccc1C(=O)O	–	–	·	39	–
CC(C)N(C[C@@H]1CSCCS(=O)(=O)N1)C1CCCCC1	·	·	·	·	–
CC(=O)C1=C(O)C(=O)N(C)C1c1ccccc1[N+](=O)[O-] (stereo not given)	–	–	–	39	–
CCN(c1c(C)n(C)n(-c2ccccc2)c1=O)S(C)(=O)=O	–	–	–	52.0	–
CCCc1cc2c(OC)ccc(O)c2c(=O)n1C	·	·	·	·	–
COc1cccc(NC(=O)CSc2nnc(-c3ccco3)c(-c3ccco3)n2)c1	+	83.1	·	–	19.7
CC1(C)CC(=O)C2=C(C1)NC(SCC(N)=O)=C(C#N)C21CCCCC1	–	–	–	36	–
O=C(COc1ccc(Br)cc1)NNC(=O)c1ccc(-n2cncn2)c([N+](=O)[O-])c1	·	·	·	58	–
CCCCNC(=S)Nc1ccc(OC)nc1	–	?	–	41.5	–
COC(=O)[C@]12C[C@H](CC(=O)NCc3cccs3)C(=O)N(CCc3ccc(OC)c(OC)c3)C1=C[C@H](C(C)(C)C)O[C@@H]2C	·	·	·	·	–
Cc1cc(Nc2cccc(F)c2)cc(=O)n1-c1cccc(F)c1	·	·	·	·	–
CCNc1nc2[nH]c(=O)c3c(c2s1)OC(N)=C(C#N)C3c1ccc(C)cc1 (stereo not given)	+	?	–	–	–
Cc1cc(O)cc(=O)n1-c1cc(Cl)cc(Cl)c1	·	·	·	·	–
CCOc1ccccc1OCCC(=O)OCC(=O)c1ccc[nH]1	+	59	–	–	–
O=C(c1ccc(F)cc1)[C@@H]1[C@@H](C(=O)c2ccccc2)[C@@]2(C(=O)Nc3ccccc32)[C@H]2c3ccccc3C=CN12	–	51	–	·	·
O=C(Nc1c(-c2ccccc2)nc2ccc(Cl)cn12)c1cccs1	+	50.6	–	–	–
CSc1nc(N2CCN(CCO)CC2)c2sc3nc(-c4ccco4)c4c(c3c2n1)CCC4	+	97.8	·	·	·
O=C(CSc1nc(O)cc(=O)n1-c1ccccc1)Nc1ccc2c3c(cccc13)CC2	+	71.3	–	–	–
CCCN(CCC)S(=O)(=O)c1ccc(C(=O)OCCN2C(=O)c3cccc4c(N5CCOCC5)ccc(c34)C2=O)cc1	+	129	–	–	·
O=C(C(=O)N1CCC(CNS(=O)(=O)c2cccc3ccccc23)CC1)c1cccs1	·	·	·	·	–
Cc1ccc(OCC(=O)N/N=C\c2ccc(-c3cccc(C(=O)O)c3)o2)c(C)c1	–	89.4	–	–	–
SMILES	PABP FP inh	eIF4H FP inh	RBBP9 inhibitor	MLLE-PAM2 inh	TCR CD3 inh
CCOC(=O)Cc1c[nH]c(=S)[nH]c1=O	–	–	–	40	–
C[C@H](O)[C@@H]1C(=O)N2CCc3c([nH]c4c(-c5ccccc5)cccc34)[C@@H]2C[C@@H]1N(C)C(=S)NCCc1ccccc1	·	·	·	·	–
Cc1cc(C)cc(NC(=O)CSc2nnc(-c3ccccc3)n2N)c1	–	–	–	–	–
Cc1nc(NS(=O)(=O)c2ccccc2)sc1NC(=O)OC(C)C	–	–	–	39	–
O=C(Nc1ccc2ncccc2c1)c1ccccc1Cl	+	–	–	–	–
Nc1[nH]c(C(=O)c2ccccc2)c(-c2cc(F)ccc2Br)c1C(=O)NCCc1c[nH]c2ccccc12	·	·	·	·	–
Cc1cc(C(=O)NC2Cc3ccccc3C2)c(C)o1	+	95.8	–	–	–
